Assay results of several laboratories.
Compare with care: the assays were run in different laboratories.
Observed: DPPH scavenging

| Compound | technique | IC50 |
| --- | --- | --- |
| COc1cc(C=Cc2cc(-c3ccccc3)nc(O)n2)ccc1O |  | 24 µg/mL |
| COc1ccc(OC)c(NC(=O)Cc2c[nH]c3ccccc23)c1 |  | 2000 nM |
| COc1cc(C(CC(N)=O)NCCc2ccc(O)c(O)c2)ccc1O (stereo not drawn) |  | 80.2 µg/mL |
| COc1cc(NC(=O)Cc2c[nH]c3ccccc23)ccc1C |  | 1530 nM |
| CCOC(=O)c1cc(O)c(O)c(O)c1 | absorbance | 43400 nM |
| COc1ccc(NC(=O)Cc2c[nH]c3ccccc23)cc1 |  | 1040 nM |
| COc1ccc(-c2nc3cc(C)c(C)cc3[nH]2)cc1OCc1ccccc1 | absorbance | 1820 nM |
| O=C(Cc1c[nH]c2ccccc12)Nc1ccccc1 |  | 2360 nM |
| Cc1cc(C(C)(C)C)c(O)c(C(C)(C)C)c1 | absorbance | 25.9 µg/mL |
| O=C1O[C@H]([C@@H](O)CO)C(O)=C1O |  | 3.6 µg/mL |
| O=C(O)c1cc(O)c(O)c(O)c1 | absorbance | 36700 nM |
| COc1ccc(-c2nc3ccccc3[nH]2)cc1OCc1ccccc1 | absorbance | 1480 nM |
| O=c1oc2c(O)c(O)cc3c(=O)oc4c(O)c(O)cc1c4c23 | absorbance | 67800 nM |
| Cc1cc(C(C)(C)C)c(O)c(C(C)(C)C)c1 |  | 25.2 µg/mL |
| COc1cc(C=CC(=O)CC(c2ccc([N+](=O)[O-])cc2)n2ccnc2)ccc1O (stereo not drawn) |  | 26.9 µg/mL |
| CCCCCCCCOc1ccc(NC(=O)Cc2c[nH]c3ccccc23)cc1 |  | 2450 nM |
| Cc1c(C)c2c(c(C)c1O)CC[C@@](C)(CCC[C@H](C)CCC[C@H](C)CCCC(C)C)O2 | absorbance | 11.3 µg/mL |
| O=C(Cc1c[nH]c2ccccc12)Nc1cccc(F)c1 |  | 1530 nM |
| COc1cc(C(CC(=O)c2ccc(C(C)(C)C)cc2)NCCc2ccc(O)c(O)c2)ccc1O (stereo not drawn) |  | 15.6 µg/mL |
| COc1cc(-c2oc3cc(O)cc(O)c3c(=O)c2O[C@@H]2O[C@H](CO)[C@@H](O)[C@H](O)[C@H]2O)ccc1O | absorbance | > 500000 nM |
| COc1ccc(-c2nc3cc(F)ccc3[nH]2)cc1OCc1ccccc1 | absorbance | 2580 nM |
